Measurements: ChEMBL document CHEMBL1764975, “A new DNA gyrase inhibitor subclass of the cyclothialidine family based on a bicyclic dilactam-lactone scaffold. Synthesis and antibacterial properties” (J Med Chem, 2011)
≈ marks a conversion by molar mass, not a printed value.

System: not listed separately
Assay: Octanol-water partition coefficient, log D of the compound at pH 7.4 by shake-flask method
Format: physicochemical
Conditions: not given
Method in brief: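 Octanol/water partition measured by shake-flask at pH 7.4.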
COc1cc(O)c2c(c1C)C(=O)OCCCCC(=S)N[C@H](c1nc(C)no1)CSC2 showed a logD of 3.09. Molecule COc1cc(O)c2c(c1C)C(=O)OCCCCC(=O)N[C@H](c1nc(C)no1)CSC2 has a logD of 1.99.

System: Staphylococcus aureus
Assay: (§1) Antimicrobial activity against Staphylococcus aureus Smith after 18 hrs by agar dilution method
Format: functional
Conditions: not given
Method in brief: (§2)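 Agar dilution on Mueller-Hinton medium, inoculum 10⁴ CFU/spot; MIC is the minimum inhibitory concentration against the named strain.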
With COc1cc(O)c2c(c1C)C(=O)OCCCCC(=S)N[C@H](c1nc(C)no1)CSC2 the MIC was 0.06 µg/mL (≈ 0.133 µM). Work on COc1cc(O)c2c(c1C)C(=O)OCCCCC(=O)N[C@H](c1nc(C)no1)CSC2 yielded an MIC of 0.25 µg/mL (≈ 0.574 µM).

System: Enterococcus faecalis
Assay: Antimicrobial activity against multidrug-resistant Enterococcus faecalis after 18 hrs by agar dilution method
Format: functional
Conditions: not given
Method in brief: (§3)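 Agar dilution on Mueller-Hinton agar, inoculum 10⁴ CFU/spot, against panels of multiresistant clinical strains (S. aureus 11, E. faecalis 16, E. faecium 23). MIC_50/90 in μg/mL taken as the minimum concentration inhibiting at least 50% or 90% of the strains tested.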
Work on COc1cc(O)c2c(c1C)C(=O)O[C@H](CO)CCC/C(S)=N/[C@H](c1nc(C)no1)CSC2 yielded an MIC50 of 1 µg/mL (≈ 2.08 µM) and an MIC90 of 1 µg/mL (≈ 2.08 µM). In the case of COc1cc(O)c2c(c1C)C(=O)OCCCCC(=S)N[C@H](c1nc(C)no1)CSC2, the MIC50 was 4 µg/mL (≈ 8.86 µM) and the MIC90 was 4 µg/mL (≈ 8.86 µM). For CC(=O)NC[C@H]1CN(c2ccc(N3CCOCC3)c(F)c2)C(=O)O1 [LINEZOLID], the MIC50 was 2 µg/mL (≈ 5.93 µM) and the MIC90 was 2 µg/mL (≈ 5.93 µM).

System: Streptococcus pyogenes
Assay: Antimicrobial activity against Streptococcus pyogenes b15 after 18 hrs by agar dilution method
Format: functional
Conditions: b15, 18 h
Method in brief: as §2
COc1cc(O)c2c(c1C)C(=O)OCCCCC(=S)N[C@H](c1nc(C)no1)CSC2 gave an MIC of 0.25 µg/mL (≈ 0.554 µM). Molecule COc1cc(O)c2c(c1C)C(=O)OCCCCC(=O)N[C@H](c1nc(C)no1)CSC2 has an MIC of 1 µg/mL (≈ 2.3 µM).

System: Staphylococcus aureus
Assay: Antimicrobial activity against multidrug-resistant Staphylococcus aureus after 18 hrs by agar dilution method
Format: functional
Conditions: not given
Method in brief: as §3
Molecule COc1cc(O)c2c(c1C)C(=O)O[C@H](CO)CCC/C(S)=N/[C@H](c1nc(C)no1)CSC2 has an MIC50 of 1 µg/mL (≈ 2.08 µM) and an MIC90 of 1 µg/mL (≈ 2.08 µM). Molecule COc1cc(O)c2c(c1C)C(=O)OCCCCC(=S)N[C@H](c1nc(C)no1)CSC2 has an MIC50 of 1 µg/mL (≈ 2.21 µM) and an MIC90 of 1 µg/mL (≈ 2.21 µM). For CC(=O)NC[C@H]1CN(c2ccc(N3CCOCC3)c(F)c2)C(=O)O1 [LINEZOLID], the MIC50 was 1 µg/mL (≈ 2.96 µM) and the MIC90 was 2 µg/mL (≈ 5.93 µM).

System: Staphylococcus aureus
Assay: as §1
Format: functional
Conditions: not given
Method in brief: as §2
In the case of COc1cc(O)c2c(c1C)C(=O)O[C@H](CO)CCC/C(S)=N/[C@H](c1nc(C)no1)CSC2, the MIC was 0.5 µg/mL (≈ 1.04 µM). In the case of COc1cc(O)c2c(c1C)C(=O)OCCCCC(=S)N[C@H](c1nc(C)no1)CSC2, the MIC was 0.06 µg/mL (≈ 0.133 µM). Work on COc1cc(O)c2c(c1C)C(=O)OCCCCC(=O)N[C@H](c1nc(C)no1)CSC2 yielded an MIC of 0.25 µg/mL (≈ 0.574 µM).

System: Moraxella catarrhalis
Assay: Antimicrobial activity against multidrug-resistant Moraxella catarrhalis after 18 hrs by agar dilution method
Format: functional
Conditions: not given
Method in brief: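 Agar dilution on Mueller-Hinton agar supplemented with sheep blood (5% v/v), inoculum 10⁵ CFU/spot, against 20 multiresistant M. catarrhalis strains. MIC_50/90 in μg/mL taken as the minimum concentration inhibiting at least 50% or 90% of the strains.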
COc1cc(O)c2c(c1C)C(=O)O[C@H](CO)CCC/C(S)=N/[C@H](c1nc(C)no1)CSC2 showed an MIC50 of 2 µg/mL (≈ 4.15 µM) and an MIC90 of 2 µg/mL (≈ 4.15 µM). Molecule CC1(C)S[C@@H]2[C@H](NC(=O)Cc3ccccc3)C(=O)N2[C@H]1C(=O)O [PENICILLIN G] has an MIC50 of 8 µg/mL (≈ 23.9 µM) and an MIC90 of 32 µg/mL (≈ 95.7 µM). For COc1cc(O)c2c(c1C)C(=O)OCCCCC(=S)N[C@H](c1nc(C)no1)CSC2, the MIC50 was 2 µg/mL (≈ 4.43 µM) and the MIC90 was 2 µg/mL (≈ 4.43 µM). For CC(=O)NC[C@H]1CN(c2ccc(N3CCOCC3)c(F)c2)C(=O)O1 [LINEZOLID], the MIC50 was 8 µg/mL (≈ 23.7 µM) and the MIC90 was 16 µg/mL (≈ 47.4 µM).

System: Stenotrophomonas maltophilia
Assay: Antimicrobial activity against Xanthomonas maltophilia IAC 739 after 18 hrs by agar dilution method
Format: functional
Conditions: IAC 739, 18 h
Method in brief: as §2
For COc1cc(O)c2c(c1C)C(=O)OCCCCC(=S)N[C@H](c1nc(C)no1)CSC2, the MIC was 0.5 µg/mL (≈ 1.11 µM). COc1cc(O)c2c(c1C)C(=O)OCCCCC(=O)N[C@H](c1nc(C)no1)CSC2 showed an MIC of 4 µg/mL (≈ 9.18 µM).

System: Staphylococcus aureus
Assay: Antimicrobial activity against Staphylococcus aureus Smith infected in iv dosed septicaemia Swiss albino mouse model after 4 days
Format: functional
Conditions: 96 h
Method in brief: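 Septicaemia model in mice infected with S. aureus Smith, compound given iv. In experiments with 0-1 survivors among 5-10 control mice, ED₅₀ (mg/kg) taken as lowest dose giving 3-5 survivors out of 5 infected mice.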
COc1cc(O)c2c(c1C)C(=O)O[C@H](CO)CCC/C(S)=N/[C@H](c1nc(C)no1)CSC2 gave an ED50 of 12.5 mg/kg. For COc1cc(O)c2c(c1C)C(=O)OCCCCC(=S)N[C@H](c1nc(C)no1)CSC2, the ED50 was greater than 25 mg/kg. COc1cc(O)c2c(c1C)C(=O)OCCCCC(=O)N[C@H](c1nc(C)no1)CSC2 showed an ED50 greater than 25 mg/kg.

System: Haemophilus influenzae
Assay: Antimicrobial activity against multidrug-resistant Haemophilus influenzae after 18 hrs by agar dilution method
Format: functional
Conditions: not given
Method in brief: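 Agar dilution on Haemophilus test medium, inoculum 10⁵ CFU/spot, against 21 multiresistant H. influenzae strains. MIC_50/90 in μg/mL taken as the minimum concentration inhibiting at least 50% or 90% of the strains.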
Work on COc1cc(O)c2c(c1C)C(=O)O[C@H](CO)CCC/C(S)=N/[C@H](c1nc(C)no1)CSC2 yielded an MIC50 of 8 µg/mL (≈ 16.6 µM) and an MIC90 of 8 µg/mL (≈ 16.6 µM). CC1(C)S[C@@H]2[C@H](NC(=O)Cc3ccccc3)C(=O)N2[C@H]1C(=O)O [PENICILLIN G] showed an MIC50 of 32 µg/mL (≈ 95.7 µM) and an MIC90 greater than 32 µg/mL. Molecule COc1cc(O)c2c(c1C)C(=O)OCCCCC(=S)N[C@H](c1nc(C)no1)CSC2 has an MIC50 of 8 µg/mL (≈ 17.7 µM) and an MIC90 of 16 µg/mL (≈ 35.4 µM). Molecule CC(=O)NC[C@H]1CN(c2ccc(N3CCOCC3)c(F)c2)C(=O)O1 [LINEZOLID] has an MIC50 of 8 µg/mL (≈ 23.7 µM) and an MIC90 of 16 µg/mL (≈ 47.4 µM).

System: Escherichia coli
Assay: Inhibition of Escherichia coli DNA gyrase A2B2 complex after 30 mins by supercoiling assay
Conditions: not given
With COc1cc(O)c2c(c1C)C(=O)O[C@H](CO)CCC/C(S)=N/[C@H](c1nc(C)no1)CSC2 the MNEC was 0.005 µg/mL. In the case of COc1cc(O)c2c(c1C)C(=O)OCCCCC(=S)N[C@H](c1nc(C)no1)CSC2, the MNEC was 0.004 µg/mL. For COc1cc(O)c2c(c1C)C(=O)OCCCCC(=O)N[C@H](c1nc(C)no1)CSC2, the MNEC was 0.01 µg/mL.

System: Enterococcus faecium
Assay: Antimicrobial activity against multidrug-resistant Enterococcus faecium after 18 hrs by agar dilution method
Format: functional
Conditions: not given
Method in brief: as §3
COc1cc(O)c2c(c1C)C(=O)O[C@H](CO)CCC/C(S)=N/[C@H](c1nc(C)no1)CSC2 showed an MIC50 of 1 µg/mL (≈ 2.08 µM) and an MIC90 of 2 µg/mL (≈ 4.15 µM). Molecule COc1cc(O)c2c(c1C)C(=O)OCCCCC(=S)N[C@H](c1nc(C)no1)CSC2 has an MIC50 of 8 µg/mL (≈ 17.7 µM) and an MIC90 of 8 µg/mL (≈ 17.7 µM). Work on CC(=O)NC[C@H]1CN(c2ccc(N3CCOCC3)c(F)c2)C(=O)O1 [LINEZOLID] yielded an MIC50 of 1 µg/mL (≈ 2.96 µM) and an MIC90 of 2 µg/mL (≈ 5.93 µM).

System: Staphylococcus epidermidis
Assay: Antimicrobial activity against Staphylococcus epidermidis 16/2 after 18 hrs by agar dilution method
Format: functional
Conditions: 16/2, 18 h
Method in brief: as §2
For COc1cc(O)c2c(c1C)C(=O)OCCCCC(=S)N[C@H](c1nc(C)no1)CSC2, the MIC was 0.01 µg/mL (≈ 0.0221 µM). Molecule COc1cc(O)c2c(c1C)C(=O)OCCCCC(=O)N[C@H](c1nc(C)no1)CSC2 has an MIC of 0.12 µg/mL (≈ 0.276 µM).

System: Staphylococcus aureus
Assay: Plasma shift, ratio of MIC for Staphylococcus aureus Smith in presence of mouse plasma to MIC for Staphylococcus aureus Smith in absence of mouse plasma
Format: functional
Conditions: not given
Method in brief: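 Agar dilution MICs against S. aureus Smith were run on BHI agar mixed 1:1 with mouse plasma and on plain BHI agar. The plasma shift is the MIC with plasma divided by the MIC on BHI agar alone.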
With COc1cc(O)c2c(c1C)C(=O)OCCCCC(=S)N[C@H](c1nc(C)no1)CSC2 the Ratio was 8. Work on COc1cc(O)c2c(c1C)C(=O)OCCCCC(=O)N[C@H](c1nc(C)no1)CSC2 yielded a Ratio of 2.

System: Escherichia coli
Assay: Antimicrobial activity against Escherichia coli 25922 after 18 hrs by agar dilution method
Format: functional
Conditions: Escherichia coli, 25922, 18 h
Method in brief: as §2
For COc1cc(O)c2c(c1C)C(=O)OCCCCC(=S)N[C@H](c1nc(C)no1)CSC2, the MIC was greater than 64 µg/mL. COc1cc(O)c2c(c1C)C(=O)OCCCCC(=O)N[C@H](c1nc(C)no1)CSC2 gave an MIC greater than 64 µg/mL.

System: Streptococcus pneumoniae
Assay: Antimicrobial activity against multidrug-resistant Streptococcus pneumoniae after 18 hrs by agar dilution method
Format: functional
Conditions: not given
Method in brief: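 Agar dilution on IsoSensitest agar supplemented with sheep blood (5% v/v), inoculum 10⁴ CFU/spot, against 21 multiresistant S. pneumoniae strains. MIC_50/90 in μg/mL taken as the minimum concentration inhibiting at least 50% or 90% of the strains.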
COc1cc(O)c2c(c1C)C(=O)O[C@H](CO)CCC/C(S)=N/[C@H](c1nc(C)no1)CSC2 showed an MIC50 of 2 µg/mL (≈ 4.15 µM) and an MIC90 of 4 µg/mL (≈ 8.31 µM). CC1(C)S[C@@H]2[C@H](NC(=O)Cc3ccccc3)C(=O)N2[C@H]1C(=O)O [PENICILLIN G] showed an MIC50 of 2 µg/mL (≈ 5.98 µM) and an MIC90 of 8 µg/mL (≈ 23.9 µM). COc1cc(O)c2c(c1C)C(=O)OCCCCC(=S)N[C@H](c1nc(C)no1)CSC2 showed an MIC50 of 1 µg/mL (≈ 2.21 µM) and an MIC90 of 2 µg/mL (≈ 4.43 µM). In the case of CC(=O)NC[C@H]1CN(c2ccc(N3CCOCC3)c(F)c2)C(=O)O1 [LINEZOLID], the MIC50 was 1 µg/mL (≈ 2.96 µM) and the MIC90 was 2 µg/mL (≈ 5.93 µM).

System: Enterococcus faecalis
Assay: Antimicrobial activity against Enterococcus faecalis 6 after 18 hrs by agar dilution method
Conditions: Enterococcus faecalis, 6, 18 h
COc1cc(O)c2c(c1C)C(=O)OCCCCC(=S)N[C@H](c1nc(C)no1)CSC2 gave an MIC of 0.25 µg/mL (≈ 0.554 µM). COc1cc(O)c2c(c1C)C(=O)OCCCCC(=O)N[C@H](c1nc(C)no1)CSC2 gave an MIC of 0.5 µg/mL (≈ 1.15 µM).

System: Staphylococcus aureus
Assay: Antimicrobial activity against Staphylococcus aureus ATCC 25923 after 18 hrs by agar dilution method
Format: functional
Conditions: ATCC 25923, 18 h
Method in brief: as §2
For COc1cc(O)c2c(c1C)C(=O)OCCCCC(=S)N[C@H](c1nc(C)no1)CSC2, the MIC was 0.12 µg/mL (≈ 0.266 µM). Work on COc1cc(O)c2c(c1C)C(=O)OCCCCC(=O)N[C@H](c1nc(C)no1)CSC2 yielded an MIC of 0.5 µg/mL (≈ 1.15 µM).
